CHOP UPR activ: apoptotic UPR (CHOP) activation. CHO-CHOP luciferase reporter, luminescence; percent of tunicamycin response over DMSO baseline. activation, % at 10 µM. hit rate 0.34% among 330,000;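 active = at 10 µM dose, activation of 40% or more, normalized to positive control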;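 note: 100% = tunicamycin at 10 µg/mL and 0% = DMSO alone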
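measured by = luciferase luminescence | assay system = CHO-CHOP cells, stable luciferase reporter of PERK-eIF2a-CHOP signalling | amount = 500 reporter cells seeded per well | timing = 6 h compound exposure at 37 °C after overnight seeding | controls = positive tunicamycin 10 µg/mL, negative DMSO alone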
Hep lipid drop: hepatic lipid droplet formation modulation. AML12 mouse hepatocytes, oleate lipid droplets, BODIPY imaging. inhibition, % at 6.5 µM. hit rate 0.4% among 240,000;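 active = lipid droplet intensity inhibited by at least 50%, with more than 500 cells counted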
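Material: mouse AML12 hepatocyte cell line, fixed after treatment; Timing: compound with oleate, overnight; Technique: high-content imaging of BODIPY-stained droplets and DAPI nuclei; Probe or stimulus: oleate, 100 µM final; Dosing: compound at 6.5 µM only.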
CHOP inhibitor: CHOP inhibition in unfolded protein response; CHO-K1 CHOP-promoter luciferase, tunicamycin-induced, 15-18 h; inhibition, % at 10 µM; hit rate 3.8% among 220,000; AID 2732;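 active = compounds that reduced the stress-induced luciferase reporter signal by more than about 70% of percent inhibition, limit read from the data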;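 note: 0% = tunicamycin plus vehicle and 100% = wells without tunicamycin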
ANO1 activ: activators or potentiators of mouse TMEM16A chloride channel; HEK293 TMEM16A/YFP-H148Q/I152L, iodide quench fluorescence; active compounds read low; Q8BHY3; B-score at 10 µM; hit rate 0.3% among 340,000;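 active = fluorescence-ratio B-score plate-corrected deviation score at least 3 library SD below zero, with starting fluorescence score within 5 deviations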;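 note: channel opened by trigger with iodide after compound preincubation; score built on the fluorescence ratio of max minus min over baseline; more negative score means more quench and so TMEM16A activation or potentiation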
Target sequence (Q8BHY3 whole entry, looked up): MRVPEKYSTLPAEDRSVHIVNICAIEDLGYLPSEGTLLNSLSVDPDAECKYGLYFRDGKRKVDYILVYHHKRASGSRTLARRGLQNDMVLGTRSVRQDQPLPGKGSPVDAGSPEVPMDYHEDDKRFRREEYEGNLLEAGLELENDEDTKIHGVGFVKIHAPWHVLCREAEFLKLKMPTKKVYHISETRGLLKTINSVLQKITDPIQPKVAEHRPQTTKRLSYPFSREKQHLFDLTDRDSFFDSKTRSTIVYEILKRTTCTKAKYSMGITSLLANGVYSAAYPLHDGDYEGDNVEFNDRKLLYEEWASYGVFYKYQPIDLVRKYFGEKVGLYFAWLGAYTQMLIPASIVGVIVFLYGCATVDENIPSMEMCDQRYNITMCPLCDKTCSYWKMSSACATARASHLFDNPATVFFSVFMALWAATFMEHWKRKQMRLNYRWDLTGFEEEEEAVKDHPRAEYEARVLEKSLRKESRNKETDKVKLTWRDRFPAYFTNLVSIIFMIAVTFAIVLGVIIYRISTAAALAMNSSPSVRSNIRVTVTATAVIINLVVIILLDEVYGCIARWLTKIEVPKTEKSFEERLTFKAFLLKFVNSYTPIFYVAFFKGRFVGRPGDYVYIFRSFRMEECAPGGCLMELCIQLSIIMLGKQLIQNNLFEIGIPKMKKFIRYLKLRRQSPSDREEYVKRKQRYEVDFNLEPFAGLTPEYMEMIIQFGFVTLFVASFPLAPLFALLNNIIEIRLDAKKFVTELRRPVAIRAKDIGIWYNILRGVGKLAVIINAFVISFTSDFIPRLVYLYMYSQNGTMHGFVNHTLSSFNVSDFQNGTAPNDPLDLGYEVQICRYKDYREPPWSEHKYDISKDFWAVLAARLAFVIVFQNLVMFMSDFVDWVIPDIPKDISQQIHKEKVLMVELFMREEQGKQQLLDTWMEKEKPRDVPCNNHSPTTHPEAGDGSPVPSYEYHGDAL
XBP1 UPR activ: adaptive UPR (XBP1) activation; hit rate 0.33% among 330,000; AID 463104; CHO-XBP1 luciferase reporter, IRE1-XBP1 UPR activation, luminescence; percent of tunicamycin response, DMSO as zero; activation, % at 20 µM;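 active = versus positive control, 20 µM dose yields 30% or more activation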;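 note: 100% = tunicamycin at 10 µg/mL and 0% = DMSO only wells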
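Material: IRE1-XBP1 luciferase reporter CHO line / Quantity: one thousand reporter cells per well / Buffer or medium: F12 with 10% serum / Compound: 20 µM single concentration, DMSO 1% / Times: 6 h treatment, 37 °C / Detection: Steady-Glo luciferase glow luminescence, 10 min after reagent addition / Benchmarks: tunicamycin high, DMSO low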
ANO1 block: mouse TMEM16A channel inhibition, primary screen. Q8BHY3. HEK293 TMEM16A/YFP iodide influx fluorescence, ionomycin. normalized B-score (activity score, 25-100; higher = stronger inhibition) at 10 µM. hit rate 1.2% among 310,000. AID 588511;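 active = ratio plate-corrected score three or more library SD toward inhibition, starting fluorescence score within five deviations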;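 note: score derived from kinetic fluorescence span divided by baseline fluorescence per well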
Numbers without * were called inactive; i = inactive; x = no result shown. This is a sample that favours compounds with a hit; in the whole collection about 4.2% have one here.

SMILES | CHOP UPR activ | Hep lipid drop | CHOP inhibitor | ANO1 activ | XBP1 UPR activ | ANO1 block
NC1=NC(=O)/C(=C/c2ccc(Br)cc2)S1 | 3 | 14 | x | i | -1 | i
Cc1nn(-c2ccccc2)c(C)c1NC(=O)COc1ccc(Br)cc1Cl | 0 | -8 | 25 | i | -4 | 25*
Cc1ccc(Nc2c(F)c(F)c(F)c(F)c2C(=O)O)cc1 | 0 | -16 | 17 | i | -2 | 25*
COc1ccc(N2CCN(C(=O)CCC(=O)N3CC(C)Oc4ccccc43)CC2)cc1 (centres undefined) | 0 | 0 | x | i | -4 | i
Cc1sc2ncnc(N3CCC(C(=O)NNC(=O)COc4cccc(C(F)(F)F)c4)CC3)c2c1C | 0 | x | x | i | -2 | 100*
Cc1cccc(NC(=S)NC(=O)c2oc3ccccc3c2C)n1 | 3 | -2 | x | i | 9 | i
CCn1c(-c2csc3c2CCCC3)n[nH]c1=S | 0 | 0 | 14 | i | -1 | i
CSc1ccc(CNc2ccc(C)c(C)c2)cc1 | 1 | x | 92* | i | 1 | i
NC(=O)c1ccc(C(F)(F)F)n(Cc2ccc(F)c(F)c2)c1=O | 1 | 3 | 32 | i | 0 | i
COc1ccc(/C=C/C(=O)OCC(=O)NC2CCCCC2C)c(OC)c1 (centres undefined) | 0 | x | x | i | 0 | x
c1ccc(COc2ccc(-c3sc(Nc4ccccc4)n[n+]3-c3ccccc3)cc2)cc1 | 3 | -6 | x | x | -1 | i
CC(C)CN1C(=S)SC(C)(C)C1n1oc(=O)n(-c2ccc(Cl)cc2)c1=O (centres undefined) | -1 | -18 | 3 | i | -1 | 100*
O=S(=O)(c1ccc(Cl)cc1)N1CCN=C1SCc1cccc(Cl)c1 | -1 | 0 | 17 | i | 1 | i
COC(=O)C/C(C)=N/Nc1ccc(S(=O)(=O)N2CCCC2)cc1[N+](=O)[O-] | 2 | 2 | -11 | i | 0 | i
COc1cccc(OCCCCSc2ncccn2)c1 | -2 | -4 | 53 | i | 7 | i
O=[N+]([O-])c1ccc2oc(C(O)c3cccc(Cl)c3)cc2c1 (centres undefined) | -1 | x | x | i | 0 | i
Cc1ccc(C)c(-c2csc(N)c2C(=O)OC(C)C)c1 | -1 | 4 | 80* | i | -3 | i
CCOC(=O)c1ccccc1NC(=O)c1ccc2nccnc2c1 | 1 | 12 | -1 | i | 3 | i
Cc1nn(Cc2ccccc2)c(C)c1NC(=O)c1noc2c1CCc1ccccc1-2 | 0 | x | 86* | i | 1 | i
CCC1Oc2ccc(C)cc2N(CC(=O)N(Cc2cccnc2)Cc2cccc(F)c2)C1=O (centres undefined) | 1 | 17 | -18 | i | 0 | 100*
CCO[C@@H]1OC(C(=O)O)=C[C@H](c2coc3ccccc3c2=O)[C@H]1CCCO | 1 | 24 | -16 | i | -1 | i
O=C(CSc1nnc(COc2ccccc2Cl)o1)Nc1ccccc1 | -2 | x | x | i | 3 | x
CCC(=O)NC(=S)Nc1ccc(NC(=O)COc2ccc(Cl)cc2Cl)cc1 | 1 | x | 90* | i | 14 | i
CCc1nc(Nc2ccccc2)c2oc3ccccc3c2n1 | -2 | x | 72* | i | 2 | i
COc1cc2cc(C(c3nnnn3C3CCCC3)N(C)C3CCCCC3)c(=O)[nH]c2cc1OC (centres undefined) | 1 | -15 | 50 | i | 0 | i
SMILES | CHOP UPR activ | Hep lipid drop | CHOP inhibitor | ANO1 activ | XBP1 UPR activ | ANO1 block
COc1ccc(Cl)cc1NC(=O)C(C)N1CCN(C/C=C/c2ccccc2)CC1 (centres undefined) | 2 | 14 | 74* | i | -3 | i
CCOc1ccc2nc(N3C(=O)/C(=C/c4ccc(Cl)cc4)NC3=S)sc2c1 | x | 11 | 105* | i | x | x
COC(=O)Cc1ccc(NC(=S)Nc2ccccn2)cc1 | 3 | 5 | 73* | i | -5 | i
Cc1cc2nc(C)n(CCCNC(=O)Nc3cccc4ccccc34)c2cc1C | 4 | -18 | 75* | i | -1 | 25*
COC(=O)Cc1ccc(NC(=S)N2CCN(CCO)CC2)cc1 | 2 | x | x | i | -1 | i
COCCn1c(SCc2ccc(F)cc2)nc2ccccc2c1=O | -1 | -6 | x | i | 0 | i
Cc1ccc(-c2ccc(S(=O)(=O)NCc3ccco3)cc2)cc1 | 3 | 1 | 75* | i | -1 | i
CCOC(=O)c1ccccc1NC(=O)c1c(F)c(F)c(F)c(F)c1F | -1 | -4 | 73* | i | 2 | i
CCCCn1c(N)c(N(CCC)C(=O)C2CCCC2)c(=O)[nH]c1=O | 0 | x | x | i | -1 | x
Clc1ccc(Cn2c(-c3cccnc3Cl)nc3ccccc32)c(Cl)c1 | 2 | x | 22 | i | -2 | i
COC(=O)N(C)c1nc2ccccc2s1 | 3 | x | -27 | i | 6 | i
CCc1ccccc1NC(=O)c1cc2ncc(Br)cn2n1 | 4 | 9 | -7 | i | 2 | i
CC(C)(C)C(=O)Nc1nc(=S)ss1 | -2 | 17 | 18 | i | 0 | 100*
Cc1ccc2c(C)c(C(=O)Nc3c(C)n(C)n(-c4ccccc4)c3=O)oc2c1 | -2 | x | 47 | -19* | -1 | i
COc1ccc2c(c1)cc(C)c1nnc(SCC(=O)N(C)c3nc(-c4ccccc4)cs3)n12 | -3 | x | 94* | i | 0 | i
O=C(NCc1cccnc1)Nc1ccccc1C(F)(F)F | 2 | -9 | x | i | -1 | i
O=C1CC2(CCCCC2)CC(=O)N1CCc1ccccc1 | x | x | x | i | x | x
Cc1onc(-c2ccccc2Cl)c1C(=O)Oc1cc(N)n(S(=O)(=O)c2ccc(F)cc2)n1 | 7 | x | 4 | i | -5 | 25*
CN(C)c1ccc(C(CNC(=O)c2ccc(C#N)cc2)c2c[nH]c3ccccc23)cc1 (centres undefined) | 4 | -7 | 2 | i | -2 | i
CC(C)c1ccc(C(C(C(=O)c2ccccc2)N2CCOCC2)N2CCOCC2)cc1 (centres undefined) | x | x | x | i | x | x
Fc1ccccc1-c1cc2ccccc2cn1 | 6 | x | x | i | 2 | x
Cc1ccccc1NC(=O)C(C)Sc1nnc(-c2ccncc2)n1CC1CCCO1 (centres undefined) | -2 | -1 | x | i | 1 | i
